RGS4 inh: inhibitors of human RGS4; 310,000 compounds, 0.45% hits; HEK293 M3R/RGS4 inducible, Fluo-4 calcium flux; hits give high values; triggered by carbachol at its EC20; B-score at 10 µM; AID 463165;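 active = B-score, a plate-corrected calcium signal, over three deviations above library mean, with baseline fluorescence within five deviations of library mean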;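 note: RGS4 expression induced by doxycycline in cells with stable M3 receptor; B-score is computed from the integrated fluorescence ratio over baseline after carbachol; higher B-score means a larger calcium signal and so more RGS4 inhibition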
Target sequence (P49798 whole entry, looked up): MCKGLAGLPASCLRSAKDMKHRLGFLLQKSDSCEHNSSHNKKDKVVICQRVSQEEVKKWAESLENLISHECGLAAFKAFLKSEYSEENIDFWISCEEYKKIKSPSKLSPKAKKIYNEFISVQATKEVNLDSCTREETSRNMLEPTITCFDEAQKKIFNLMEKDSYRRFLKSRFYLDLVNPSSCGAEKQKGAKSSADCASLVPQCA
MrgX1 antagonist: human MrgX1 receptor antagonism, primary screen; 310,000 compounds, 1.3% hits; MRGX1-HEK293 calcium flux, Fluo-4, BAM8-22 antagonism; hits give low values; B-score at 10 µM;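 active = calcium-response B-score plate-corrected more than 3 library SD below zero, starting fluorescence within 5 deviations, no agonist response on first addition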;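 note: peak minus trough fluorescence over baseline after final BAM8-22 challenge near maximal dose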
Target sequence (Q96LB2 whole entry, looked up): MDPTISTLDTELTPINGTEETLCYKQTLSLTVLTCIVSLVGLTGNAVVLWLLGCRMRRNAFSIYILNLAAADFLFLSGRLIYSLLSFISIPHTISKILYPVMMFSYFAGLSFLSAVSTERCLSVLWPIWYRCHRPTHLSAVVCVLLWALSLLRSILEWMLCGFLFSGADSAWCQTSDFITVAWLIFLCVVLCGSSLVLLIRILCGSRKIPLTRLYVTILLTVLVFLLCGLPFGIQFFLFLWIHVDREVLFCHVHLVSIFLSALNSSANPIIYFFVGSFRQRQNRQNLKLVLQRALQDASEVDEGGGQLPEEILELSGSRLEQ
MrgX1 allo act: human MrgX1 positive allosteric modulation, primary screen; 310,000 compounds, 0.63% hits; MrgX1-HEK293, Fluo-4 calcium flux, FDSS; hits give high values; AID 588675; B-score at 10 µM;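 active = plate-corrected calcium response at least 3 library SD above typical, normal starting fluorescence, not activating the receptor alone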;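 note: compound read alongside a low EC10 to EC30 dose of BAM8-22 agonist; peak minus trough fluorescence over baseline measured at the second addition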
MrgX1 agonist: human MrgX1 receptor agonism, primary screen; Q96LB2; MrgX1-HEK293 cells, Fluo-4 calcium fluorescence, agonist mode; hits give high values; 310,000 compounds, 0.44% hits; B-score at 10 µM;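 active = calcium response B-score plate-corrected fluorescence ratio at least 3 library SD, with starting fluorescence B-score inside 5 SD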
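Material – MrgX1-expressing HEK293 cells · Input – 15,000 cells seeded per well · Dosing – compound as first of three additions · Times – overnight seeding, then 1 h dark dye loading · Measured by – kinetic Fluo-4 NW fluorescence of intracellular calcium · Read-out – B-scored fluorescence response ratio · Benchmarks – positive and negative control wells on each plate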
RGS4 act: RGS4 potentiation or activation. HEK293 M3R/inducible RGS4, carbachol calcium flux Fluo4; hits give low values. B-score at 10 µM. 310,000 compounds, 0.92% hits;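 active = B-score of the integrated calcium signal more than 4 SD below the library mean, with starting fluorescence not abnormally high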;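 note: negative B-score means reduced calcium response which marks RGS4 activation or potentiation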
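Reagent: ECmax carbachol challenge; Test system: M3R-expressing HEK293 line, RGS4 induced by doxycycline; Schedule: overnight RGS4 induction, 30 min dye load 37 °C, 20 min compound RT; Detection: calcium dye Fluo4 fluorescence; Read-out: Agonist-evoked peak-minus-minimum fluorescence over baseline, integrated ratio, B score.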
MrgX1 ant reconf: confirmation of human MrgX1 receptor antagonists. shares compounds with MrgX1 antagonist. 2,300 compounds, 19% hits. AID 602420. MrgX1-HEK293, BAM8-22 calcium flux, Fluo-4; hits give low values. remaining BAM8-22 calcium response % of control (hits give low values), % at 10 µM;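 active = remaining agonist calcium response no higher than 100% minus 3 SD of agonist-only control wells, with starting fluorescence near control levels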;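 note: agonist BAM8-22 given at a near maximal EC90 to ECmax level; peak minus minimum fluorescence divided by baseline after agonist addition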
HEK293 Ca flux: counter-screen for MrgX1 antagonists: effect in parental HEK293 cells; 4,000 compounds, 2% hits; AID 624111; shares compounds with MrgX1 antagonist; fluorescence ratio F(max-min)/F0 at 10 µM; Fluo-4 calcium fluorescence, FDSS;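 active = duplicate-averaged calcium fluorescence ratio at least three times the standard deviation of buffer wells, a nonspecific response in parental cells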
HEK293 Ca counter: counter-screen for MrgX1 allosteric activators: effect in parental HEK293 cells | shares compounds with MrgX1 antagonist | parental HEK293 calcium flux, Fluo-4 fluorescence ratio; hits give high values | fluorescence ratio F(max-min)/F0 at 10 µM | 4,000 compounds, 0.4% hits;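 active = calcium fluorescence ratio, averaged over duplicates, at least 3 SD of the buffer-well ratio, meaning a nonspecific response in receptor-free cells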;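 note: untransfected parental HEK293 lacking MrgX1 used as counterscreen for MrgX1 allosteric activators; fluorescence change taken during the second addition on a kinetic imager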
HEK293 Ca cntr2: counter-screen for MrgX1 activators: effect in parental HEK293 cells; fluorescence ratio F(max-min)/F0 at 10 µM; 4,000 compounds, 8.7% hits; AID 624115; shares compounds with MrgX1 antagonist; Fluo-4 calcium fluorescence (FDSS); hits give high values;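 active = calcium fluorescence ratio at least three times the spread of buffer wells, meaning a non-specific response in parental cells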
Numbers without * were called inactive; i = inactive; x = no result shown. Compounds with a hit are over-represented: about 3.5% of the library has one in this group of screens.

SMILES | RGS4 inh | MrgX1 antagonist | MrgX1 allo act | MrgX1 agonist | RGS4 act | MrgX1 ant reconf | HEK293 Ca flux | HEK293 Ca counter | HEK293 Ca cntr2
CCOC(=O)N1CCN(C(=O)CN(Cc2ccc(Cl)cc2)S(C)(=O)=O)CC1 | i | -6.2* | i | i | i | i | i | i | i
O=C(NCC1CCCO1)c1cccc(S(=O)(=O)N(Cc2ccccc2)c2ccccc2)c1 (stereo not given) | i | i | i | i | i | x | x | x | x
COc1ccc(-c2nc3c(c4nnc(SC(C)C(=O)Nc5ccccc5)n24)COC(C)(C)C3)cc1 (stereo not given) | i | -6.5* | i | i | i | i | i | i | i
CCN(CC)N=Nc1ccc(S(=O)(=O)N2CCSC2C(=O)O)cc1 (stereo not given) | i | i | i | i | i | x | x | x | x
O=C(NCCC1=CCCCC1)c1ccc(F)cc1 | i | -6.2* | i | i | i | i | i | i | i
CCCNC(=O)c1nnsc1Sc1ccc(Cl)cc1 | i | i | i | i | i | x | x | x | x
COc1ccc(CCNC(=O)CN2C(=O)C3(OCCCO3)c3ccccc32)cc1OC | i | -5.4* | i | i | i | 84%* | i | i | i
COc1cccc(C(=O)NCc2cccnc2)c1 | i | -5.5* | i | i | i | i | i | i | i
CC(C)(C)c1cc(NCc2ccccn2)n2ncc(-c3ccccc3)c2n1 | i | i | i | i | i | x | x | x | x
Cc1cc2occ(CC(=O)N(CC(C)C)c3c(N)n(Cc4ccccc4)c(=O)[nH]c3=O)c2cc1C | i | i | i | i | i | x | x | x | x
O=C(NCc1cn2ccsc2n1)c1c(F)cccc1Cl | i | -5* | i | i | i | i | i | i | i
CCN1CCN(S(=O)(=O)c2ccc(C(=O)Nc3sc4c(c3C(N)=O)CCN(CC)C4)cc2)CC1 | i | -9.4* | i | i | i | i | i | i | i
Cn1cccc1CC(=O)N/N=C/c1ccc(C(C)(C)C)cc1 | i | i | i | i | i | x | x | x | x
CC1CC(C)CN(CCCNC(=O)CN2C(=O)COc3ccc(S(=O)(=O)N4CCOCC4)cc32)C1 (stereo not given) | i | i | i | i | i | x | x | x | x
Cc1cccc(Nc2nc(NCc3ccco3)nc(N)c2[N+](=O)[O-])c1 | i | i | i | i | i | x | x | x | x
NC(CC(=O)O)c1cccc(OCc2ccccc2)c1 (stereo not given) | x | -5.4* | i | i | x | 75%* | i | i | i
CC1=NN2C(=N)/C(=C\c3ccc(SCc4ccccc4)o3)C(=O)N=C2S1 | i | i | i | i | i | x | x | x | x
CC(=O)c1ccc(-c2ccc(C(=O)NCC(c3ccc(F)cc3)N3CCOCC3)o2)cc1 (stereo not given) | i | -8* | i | i | i | 60%* | i | i | i
CCOc1ccnc2c1c(=O)n(Cc1cc(OC)cc(OC)c1)c(=O)n2C | i | i | i | i | i | x | x | x | x
CC(OC(=O)C1=COCCO1)C(=O)NC(C)c1ccc(Cl)cc1Cl (stereo not given) | i | i | i | i | i | x | x | x | x
COc1ccc(-n2cc(CNCCCn3ccnc3)c(-c3cccc(F)c3)n2)cc1 | i | i | i | i | i | x | x | x | x
C=CCN(c1ccccc1C(=O)O)S(=O)(=O)c1ccc(C)cc1 | i | i | i | i | i | x | x | x | x
Cc1cc(-c2csc3ncnc(N4CCN(C)CC4)c23)cc(C)c1C | i | -4.9* | i | i | i | i | i | i | i
CCCCCN1CC(=O)N2Cc3[nH]c4ccccc4c3C[C@H]2C1=O | i | -19* | i | i | i | i | i | i | i
COCC(CN1CCN(C2=NS(=O)(=O)c3ccccc32)CC1)OC(=O)c1ccc(OC)cc1 (stereo not given) | i | i | i | i | i | x | x | x | x
SMILES | RGS4 inh | MrgX1 antagonist | MrgX1 allo act | MrgX1 agonist | RGS4 act | MrgX1 ant reconf | HEK293 Ca flux | HEK293 Ca counter | HEK293 Ca cntr2
O=C(NCCO)C(=O)Nc1cc2c3c(c1)CC(=O)N3CCC2 | i | i | i | i | i | x | x | x | x
O=C1c2cccc3c(N4CCCCC4)ccc(c23)C(=O)N1c1cccc(O)c1 | i | -5.2* | i | i | i | i | i | i | i
COc1ccc(C(=O)N[C@H](C(=O)OCC(=O)NC(=O)c2cccn2C)C(C)C)cc1 | i | -4.8* | i | i | i | i | i | i | i
CCNc1nc(N2CCCC2)nc(N2CCCC2)n1 | i | i | i | i | i | x | x | x | x
O=C(NCc1ccccc1)c1c[nH]c2cc3c(cc2c1=O)OCCO3 | i | -5.5* | i | i | i | i | i | i | i
CC(C)Cn1c(C23CC4CC(CC(C4)C2)C3)n[nH]c1=S | i | i | i | i | i | x | x | x | x
COc1ccc(N2C(=O)CCC(C(=O)N3CCOCC3)C2c2ccc(F)cc2)cc1 (stereo not given) | i | -4.8* | i | i | i | i | i | i | i
Fc1ccc(C2N(c3ccccc3)C(=S)N3CCCN23)cc1 (stereo not given) | i | i | i | i | i | x | x | x | x
CCCCCn1c(CCC(=O)Oc2ccccc2OC)nc2c1c(=O)[nH]c(=O)n2CCCC | i | i | i | i | i | x | x | x | x
CC[C@@H]1CC=C[C@H]2[C@H]1C(=O)N(Cc1ccccc1)[C@H]2c1cc(C)ccc1F | i | x | x | x | i | x | x | x | x
Cc1cc(Nc2ccccc2)n(C(=O)c2ccccc2)n1 | i | -6.8* | i | i | i | i | i | i | i
O=C(COc1ccccc1)Nc1nnc(-c2ccccc2Cl)o1 | i | -7.9* | i | i | i | i | i | i | i
COc1ccccc1OCc1ccc(C(=O)Nc2ccncc2)o1 | i | i | i | i | i | x | x | x | x
NNC(=S)NCc1ccc2c(c1)OCO2 | i | i | i | i | i | x | x | x | x
CCOC(=O)CC1C(=O)NCCN1S(=O)(=O)c1ccc(NC(C)=O)cc1 (stereo not given) | i | -6.5* | i | i | i | i | i | i | i

Source: PubChem (Johns Hopkins Ion Channel Center)
